One assay concerns the target untagged mPanx1 (Mus musculus, UniProt Q9JIP4). It counts as cell-based. Put shortly:
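Neuro2A cells transfected with untagged mPanx1 construct. Whole-cell recording at room temperature on cells held at −60 mV, with pH 7.4 external and CsCl/EGTA/ATP pipette solutions. Channels activated by 10-s voltage ramps from −60 to +100 mV. Test compound superfused during ramps, then washed out to test reversibility.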

Assay [1] addresses T1, mPanx1-GFP (Mus musculus, UniProt Q9JIP4). Briefly: Inside-out single channel patch clamp on Rin-m cells transfected with Panx1-GFP. In kind it is cell-based. The conditions noted are these: for Effect on open time of Panx1-GFP channel: inside-out patch. An outline of the steps: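 Rin-m cells grown in RPMI with 5% fetal calf serum, under passage 20. Transfected overnight with 2 μg mPanx1-GFP via lipofectamine, then replated 24–36 h. Inside-out single-channel recordings at room temperature on brightly fluorescent cells. Bath pH 7.4 NaCl/Hepes; pipette CsCl/EGTA with 1 mM ATP. Test compound perfused 20 s, then washed out. Mean channel open time compared before, during and after.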

Assay [2] addresses T1, mPanx1-GFP. Description: Whole cell patch clamp of depolarization-induced. It counts as cell-based. An outline of the steps: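 Neuro2A cells in DMEM with 10% FCS, lipofectamine-transfected with mPanx1-GFP, recorded 24–36 h after replating. Whole-cell clamp at room temperature, held at −60 mV. Pipette CsCl/EGTA with 1 mM ATP. Currents evoked by 10-s ramps from −60 to +100 mV at 20-s intervals; kinetics from +100 mV current over 8.5 min. Test compound superfused at 1 nM–1 mM, washed out after a stable plateau. Dose-response curves; timing by ANOVA with Dunnett's test.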

Another assay has as its system adenosine receptors. The following applies: ref Weiss et al., 2003; cited from earlier work.
Assay [3] concerns C×46 hemichannels and Panx1 channels. The following applies: oocytes; ref Bruzzone et al, 2006; cited from earlier work.
The test system of a further assay is human erythrocytes. The following applies: ref Skas et al, 2009; cited from earlier work.
The test system of a further assay is Panx1. The conditions noted are these: nanomolar concentrations, astrocytes; ref Iglesias et al, 2008, 2009; cited from earlier work.
In the next assay the test system is astrocytes. The following applies: nanomolar concentrations, ref Suadicani et al, 2006; cited from earlier work.
The next assay deals with murine erythrocytes. The following applies: ref Skals et al, 2009; cited from earlier work.
Where [4] appears, read: 100 nM, listed as mefloquine from Bioblocks.
Setting [5] is: 100 nM, listed as mefloquine from Sigma.

Molecules are shown by their SMILES. Where two headings read alike, the source gives them in different places.

T1 sequence (Q9JIP4 whole entry, the tested form may be a part): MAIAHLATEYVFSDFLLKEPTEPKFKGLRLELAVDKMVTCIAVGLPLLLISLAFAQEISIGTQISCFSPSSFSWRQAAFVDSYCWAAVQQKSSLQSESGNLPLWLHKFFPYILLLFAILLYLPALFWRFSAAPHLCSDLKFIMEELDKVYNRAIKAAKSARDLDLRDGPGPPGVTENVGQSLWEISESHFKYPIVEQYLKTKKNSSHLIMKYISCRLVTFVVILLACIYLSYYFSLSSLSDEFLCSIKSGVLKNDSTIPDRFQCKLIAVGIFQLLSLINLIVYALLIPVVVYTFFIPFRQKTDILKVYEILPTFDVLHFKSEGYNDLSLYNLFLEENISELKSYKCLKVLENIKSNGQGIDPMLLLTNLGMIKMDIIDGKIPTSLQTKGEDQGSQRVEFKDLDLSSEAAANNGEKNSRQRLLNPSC
Sequence of untagged mPanx1 (Q9JIP4 whole entry, the tested form may be a part): as above

Take `OC(c1cc(C(F)(F)F)nc2c(C(F)(F)F)cccc12)C1CCCCN1` (racemic) [(±)-erythro-(R*/S*)-mefloquine]: the “Effect on untagged Panx1 currents” value at untagged mPanx1 (10 nM) is listed as “similarly reduced”; on untagged mPanx1 (setting [4]), “similarly reduced”; on untagged mPanx1 (setting [5]), “not affected”; on untagged mPanx1 (1μM), “not affected”. Further, the figures for the “Effect on open time of Panx1-GFP channel” value at mPanx1-GFP [1] (100nM perfused for 20 seconds) and on mPanx1-GFP [1] (1 μM) were “decreased” and “did not appreciably affect”, respectively. In addition, the “Mean open time of Panx1 channel after washout” value on mPanx1-GFP [1] (after washout of 100nM) is recorded as “restored”. In addition, the “Time required for 50% blockade of Panx1 currents” value on mPanx1-GFP [2] worked out at 1.5 min; at mPanx1-GFP [2] (applied at 100nM) it was 0.5 min. For the same molecule, the “Effect on Panx1-GFP currents evoked by depolarizing voltage ramps” value is reported as “similarly reduced” at mPanx1-GFP [2] (10 nM); “substantially reduced” at mPanx1-GFP [2] (100 nM); “similarly reduced” at mPanx1-GFP [2] (setting [4]); “not affected” on mPanx1-GFP [2] (setting [5]); “not affected” at mPanx1-GFP [2] (1μM); “only minimally blocked” at mPanx1-GFP [2] (100μM). Further, the “Time at which current amplitudes were significantly reduced compared to control” value at mPanx1-GFP [2] (100 nM, currents at +100mV) turned out to be 1.5 min. On mPanx1-GFP [2] (compared with Bioblocks and NCI-NIH racemate), the “Times less potent than erythro-mefloquine racemate from the two other sources” value is listed as 10,000 times.
On to `OC(c1cc(C(F)(F)F)nc2c(C(F)(F)F)cccc12)C1CCCCN1` (single isomer, unassigned; (-)) [(−)-erythro- enantiomer, (−)-erythro-(11S/2′R)-MFQ], for which the “Binding to adenosine receptors” value with adenosine receptors is listed as “bind”.
As to `O[C@H](c1cc(C(F)(F)F)nc2c(C(F)(F)F)cccc12)[C@H]1CCCCN1` [(−)-threo-(11R/2′R)-mefloquine], on mPanx1-GFP [2] (1μM), the “Effect on Panx1-GFP currents evoked by depolarizing voltage ramps” value is “prevented”. Moreover, the “Time required for 50% blockade of Panx1 currents” value on mPanx1-GFP [2] (applied at 10μM) worked out at 1.5 min.
As to `CC1(C)[C@@H](OC(=O)CCC(=O)O)CC[C@]2(C)[C@H]3C(=O)C=C4[C@@H]5C[C@@](C)(C(=O)O)CC[C@]5(C)CC[C@@]4(C)[C@]3(C)CC[C@@H]12` [carbenoxolone], in [3], the “Difference in potency for blockade between C×46 hemichannels and Panx1 channels” value is listed as 5–10 fold.
As for `O=C(O)c1ccccc1Nc1cccc(C(F)(F)F)c1` [flufenamic acid], the “Difference in potency for blockade between C×46 hemichannels and Panx1 channels” value in assay [3] is reported as 5–10 fold.
Take `OC(c1cc(C(F)(F)F)nc2c(C(F)(F)F)cccc12)C1CCCCN1` (centres unmarked) [mefloquine]: the “Concentration required for prevention of HIyA-induced hemolysis” value with human erythrocytes and in the assay on murine erythrocytes was “above 10 μM” throughout. Moreover, the “Effect on depolarization- and BzATP-evoked Panx1 currents” value in the assay on Panx1 is “inhibit”. In addition, the “Effect on dye uptake evoked by P2X7 receptor stimulation” value in the assay on astrocytes is listed as “block”.

These data come from paper PMC2854254 (Cell communication & adhesion, 2009).
